# Published values collected from several papers.
# Lines come from different studies, so protocols differ.
# CYP2D6: Cytochrome P450 2D6 (CYP2D6, Homo sapiens, UniProt P10635)
# Dihydroorotate dehydrogenase (quinone), mitochondrial: Dihydroorotate dehydrogenase (quinone), mitochondrial (Rattus norvegicus, UniProt Q63707)
SMILES,target,assay,system,conditions,measurement,value
C=C(F)C(=O)N1CCN(c2nc(OC[C@@H]3CCCN3C)nc3c2CCN(c2cccc4cccc(Cl)c24)C3)C[C@@H]1CC#N,CYP2D6,"enzyme activity, inhibitor","human, liver microsomes",,Ki,26.4 µM
COc1cc(O)c2c(c1)C(=O)c1cc(C)cc(O)c1C2=O,CYP2D6,"enzyme activity, inhibitor","human, liver microsomes",pH 7.4,Ki,8.66 µM
O=C1CCC(=O)N1Cc1cc2nccc(-c3cc(Cl)cc4c3N([C@@H]3CNC5(CCC5)C3)CCC4)c2s1,"Ubiquitin carboxyl-terminal hydrolase 7 (USP7, Homo sapiens, UniProt Q93009)","binding, SPR",,,Kd,0.0001 µM
Cc1nn(CCc2ccccc2)c2ncc(C(=O)NCc3cccnc3)c(Cl)c12,"Prolyl endopeptidase (PREP, Homo sapiens, UniProt P48147)","enzyme activity, inhibitor, fluorescence",,,IC50,14 µM
CCNC(=O)/C=C/c1cccc(Br)c1,"Sodium-dependent neutral amino acid transporter B(0)AT1 (SLC6A19, Homo sapiens, UniProt Q695T7)","transporter uptake, inhibitor, radiometric",,,IC50,0.84 µM
Cn1nc2c(=O)n(C3CC3)ncc2c1[C@](O)(c1cnc(C(F)(F)F)c(Cl)c1)C(F)(F)F,"Dihydroorotate dehydrogenase (quinone), mitochondrial","enzyme activity, inhibitor, absorbance",,,IC50,> 30 µM
C[C@@H]1CN(c2ccc(-c3cc(C(=O)NCCCNC(=O)/C=C/c4[nH]cc(C(=O)N[C@@H](CC(N)=O)c5ccc(F)c(Cl)c5)c4-c4ccc(Cl)cc4F)ccc3F)cc2NC(=O)c2c[nH]c(=O)cc2C(F)(F)F)C[C@H](C)N1C,"DDB1- and CUL4-associated factor 1 (DCAF1, Homo sapiens, UniProt Q9Y4B6)","binding, SPR",,,Kd,0.0152 µM
Cn1nc2c(=O)n(C3CC3)ncc2c1[C@](N)(c1ccc(C(F)(F)F)c(Cl)c1)C1CC1,"Dihydroorotate dehydrogenase (quinone), mitochondrial","enzyme activity, inhibitor, absorbance",,,IC50,6.2 µM
Nc1ccccc1NC(=O)c1ccc(CNc2ccc(NC3=C(Cl)C(=O)c4cccnc4C3=O)cc2)cc1,"Histone deacetylase 3 (HDAC3, Homo sapiens, UniProt O15379)","enzyme activity, inhibitor",,,IC50,0.716 µM
Cc1ccc(C(=O)Nc2ccc(CN3CCN(C)CC3)c(C(F)(F)F)c2)cc1C#Cc1cnc2cccnn12,"Calmodulin-domain protein kinase 1, putative (Cryptosporidium parvum, UniProt A3FQ16)","enzyme activity, inhibitor",,,IC50,> 1 µM
Cn1nc2c(=O)n(C3CC3)ccc2c1[C@](O)(c1cnc(C(F)(F)F)c(Cl)c1)C(F)(F)F,"Dihydroorotate dehydrogenase (quinone), mitochondrial","enzyme activity, inhibitor, absorbance",,,IC50,16 µM
Cc1ccc2[nH]c(=O)c(CNC3CCCCC3)cc2c1,"Alpha-1B adrenergic receptor (ADRA1B, Homo sapiens, UniProt P35368)",ligand displacement in cells,,,Ki,0.155 µM
